Hits are enriched below; roughly 4.6% of the tested compounds scored in any of these assays.
GPR7 antagonist – antagonists of human GPR7 (neuropeptides B/W receptor 1). P48145. GPR7-expressing cells, fluorescence antagonist assay. inhibition, % at 4.4 µM. AID 1861. 1.1% of 290,000 active; in the data active = inhibition above about 16%, passing the limit was not always enough;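 note: cells stimulated with the agonist NPW; 0% = agonist with vehicle and 100% = vehicle without agonist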
Target sequence (P48145 whole entry, looked up): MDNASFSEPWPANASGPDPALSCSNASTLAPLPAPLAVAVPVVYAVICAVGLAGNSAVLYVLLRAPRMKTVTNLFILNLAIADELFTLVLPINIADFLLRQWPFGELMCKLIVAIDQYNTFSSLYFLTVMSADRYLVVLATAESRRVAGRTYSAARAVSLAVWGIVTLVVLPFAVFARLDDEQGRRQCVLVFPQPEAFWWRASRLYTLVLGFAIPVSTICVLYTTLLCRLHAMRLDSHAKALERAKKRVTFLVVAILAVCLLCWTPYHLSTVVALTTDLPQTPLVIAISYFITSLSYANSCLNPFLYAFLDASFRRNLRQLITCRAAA
OX1R antag-1 – blocks the human orexin 1 receptor; O43613; CHO/OX1R cells, Fluo-8 calcium fluorescence, orexin A; inhibition, % at 5 µM; 0.43% of 330,000 active; AID 434989;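 active = inhibition above its plate's threshold, mean inhibition of all tested compounds on the plate plus 3 SD, cut at about 37% in these data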;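 note: 0% = orexin A challenge wells and 100% = SB-334867-A antagonist wells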
TAAR1 antag – human TAAR1 antagonism. inhibition, % at 3 µM. CHO RD-HGA16 TAAR1, Fluo-8 calcium fluorescence, antagonist. Q96RJ0. 1.5% of 360,000 active;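 active = inhibition above a per-plate cutoff, the mean inhibition of test compounds on that plate plus 3 SD, cut at about 49% in these data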;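 note: 0% = DMSO plus EC80 beta-PEA response and 100% = DMSO alone without agonist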
Target sequence (Q96RJ0 whole entry, looked up): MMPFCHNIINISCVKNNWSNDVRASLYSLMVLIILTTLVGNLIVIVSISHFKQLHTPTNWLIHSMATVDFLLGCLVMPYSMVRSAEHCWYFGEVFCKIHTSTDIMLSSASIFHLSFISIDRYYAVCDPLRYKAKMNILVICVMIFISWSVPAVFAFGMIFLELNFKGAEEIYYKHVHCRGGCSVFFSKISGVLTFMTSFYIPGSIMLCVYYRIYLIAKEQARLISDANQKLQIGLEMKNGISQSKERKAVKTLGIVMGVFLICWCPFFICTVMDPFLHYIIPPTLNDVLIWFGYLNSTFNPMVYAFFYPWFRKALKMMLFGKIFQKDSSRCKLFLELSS
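Test system – hTAAR1-expressing CHO RD-HGA16 cells, Gα16-coupled · Also added – β-PEA at EC80 concentration, post-compound challenge · Compound – 3 µM, single point · Incubation – dye loading 75 min at 37 °C, then 30 min room temperature · Measured by – Fluo-8 intracellular calcium dye fluorescence, real-time kinetic reads · Benchmarks – vehicle and agonist controls · Replicates – singlicate, one well per test compound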
CHO parental Ca – signal in parental CHO cells, OX1R antagonist counter-screen. parental CHO-K1, ATP-induced calcium, Fluo-8 fluorescence. inhibition, % at 5.6 µM. 0.63% of 330,000 active;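 active = inhibition above that plate's mean sample inhibition plus 3 SD, cut at about 26% in these data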;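 note: 0% = ATP-challenged DMSO wells and 100% = DMSO wells without ATP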
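Material: parental CHO cells / Compound: single nominal dose of 5.6 µM per compound / Signal: Fluo-8 fluorescence / Replicates: singlicate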
TAAR1 ag – agonists of human TAAR1; CHO RD-HGA16 TAAR1, Fluo-8 calcium fluorescence; vehicle wells 0%, saturating PEA agonist 100%; activation, % at 3 µM; 0.99% of 360,000 active;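 active = activation above the mean activation of all test compounds in the run plus 3 SD, cut at about 38% in these data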
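Test system: RD-HGA16 (CHO) cells co-expressing Gα16 and hTAAR1 | Doses: Single dose, 3 µM | Schedule: 17-24 h seeding, 75 min 37 °C dye, 30 min RT | Evaluation: % activation from peak over basal fluorescence ratio, DMSO-to-PEA scaled | Technique: Kinetic Fluo-8 calcium fluorescence | Benchmarks: Low control DMSO, high control PEA (EC100)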
OX1R antag-2 – blocks the human orexin 1 receptor; O43613; OX1R-expressing cells, FRET antagonist read-out; AID 485270; 1.8% of 330,000 active; inhibition, % at 6.6 µM; in the data active = inhibition mostly above about 38%, no sharp cut-off; inactive = mostly below about 40%;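 note: 0% = agonist challenge alone and 100% = reference antagonist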
GPR7 antag cf – human GPR7 antagonism, confirmation assay. shares compounds with GPR7 antagonist. 52% of 2,400 active. inhibition, % at 4.4 µM. GPR7-expressing cells, calcium fluorescence antagonist mode; in the data active = inhibition above about 24%;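 note: stimulated with the GPR7 agonist NPW; 0% = agonist plus vehicle and 100% = vehicle alone without agonist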
MCHR1 antagonist – counter-screen for GPR7 antagonists: antagonists of human MCHR1. shares compounds with GPR7 antagonist. MCHR1-expressing cells, fluorescence antagonist assay. inhibition, % at 4.4 µM. 62% of 2,400 active. AID 2148; in the data active = inhibition above about 22%;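 note: 0% = vehicle with agonist and 100% = vehicle without agonist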
An asterisk follows results filed as active; . = no result shown; ! = not confirmed by another sample.

SMILES | GPR7 antagonist | OX1R antag-1 | TAAR1 antag | CHO parental Ca | TAAR1 ag | OX1R antag-2 | GPR7 antag cf | MCHR1 antagonist
Cn1cnc(S(=O)(=O)N2CCCCC2c2cc(C(=O)Nc3cccc(C#N)c3)no2)c1 (configuration not stated) | . | . | 0 | . | 3 | . | . | .
COc1ccc(C2CC2/C(=N/O)c2ccccn2)cc1 (configuration not stated) | 28* | 7 | 26 | -14 | -1 | 22 | 26* | 18
COc1ccc(C(CCNCc2ccc(OC(C)C)cc2)C(C)C)cc1 (configuration not stated) | 27* | -14 | 11 | 27* | 23 | 9 | 51* | 70*
O=C(NC1CCCCC1)C(c1ccccc1F)N(C(=O)c1csnn1)C1CCCC1 (configuration not stated) | 23* | -28 | 4 | -22 | 6 | 24 | 17 | 19
COC(=O)c1cc(S(=O)(=O)N2CCN(c3ccc(C(C)=O)cc3)CC2)cn1C | 25* | -16 | -12 | 8 | 1 | 18 | -8 | 41*
CC1(C)OC(=O)C2=C(C[C@@H](C3CC3)O[C@@H]2C2CC2)O1 | . | . | 17 | . | 0 | . | . | .
CN(C)CCNS(=O)(=O)c1ccc(N2CCN(c3ccc(F)cc3)CC2)c([N+](=O)[O-])c1 | 23* | -8 | 15 | 5 | 20 | 23 | 36* | 32*
CC(NCc1ccc(-c2ccccc2)cc1)C(O)c1ccccc1 (configuration not stated) | 31* | -4 | 31 | 5 | 27 | 10 | 25* | 51*
CCN(CC)S(=O)(=O)c1ccc(NC(=O)c2ccc(N(C)S(C)(=O)=O)cc2)cc1 | 32* | -6 | -4 | -13 | 14 | 17 | 44* | 58*
COc1ccc(NC(=S)N(CCc2ccc(OC)c(OC)c2)Cc2ccccn2)cc1 | 7 | -20 | -3 | -19 | 1 | 20 | . | .
Cc1cc(C)cc(NC(=O)c2nnn(Cc3cc(C)ccc3C)c2N)c1 | 51* | 80* | . | 68* | . | 12 | 87* | 91*
Cc1ccc(N2C(=O)[C@@H]3Cc4ccccc4CN3C2=O)cc1 | -10 | -15 | -6 | -4 | 22 | 7 | . | .
CCn1c(C)nc2cc(N)ccc21 | 27* | -14 | -7 | -9 | 1 | 24 | -10 | 1
Cc1ccc(-c2csc(NC(=O)C3CCN(S(=O)(=O)c4cccs4)CC3)n2)cc1 | 39* | 6 | 1 | 22 | 1 | 15 | 43* | 57*
CCOCCCNC(=O)c1c(N)n(-c2ccc3c(c2)OCO3)c2nc3ccccc3nc12 | 11 | -20 | 34 | -13 | 17 | 17 | . | .
CCCCNC(=O)C[C@@H]1C[C@@]2(C(=O)OC)CCCCC=C2N(CCC2=CCCCC2)C1=O | . | . | 28 | . | 6 | . | . | .
COc1cc(/C=N/NC(=O)c2ccccn2)ccc1OC(=O)c1ccc(Br)cc1 | -17 | -7 | 40 | 13 | 2 | 6 | . | .
Cc1cc2nc(-c3cccc(Br)c3)c(CC(C)(C)C)n2c(C)c1Br | . | . | -35 | . | 0 | . | . | .
O=c1c2ccccc2nc(/C=C/c2cccnc2)n1Cc1ccccc1 | 0 | . | 0 | . | 8 | . | . | .
O=C(CSc1ncnc2scc(-c3ccccc3)c12)N1CCN(c2ccccc2F)CC1 | 27* | -29 | 20 | -9 | 0 | 17 | 25* | 34*
Cc1ccc([N+](=O)[O-])cc1NC(=O)Nc1cccc(F)c1 | 40* | . | -1 | . | 8 | . | 63* | 65*
Cc1noc(C)c1CSc1nc2ccccc2n1CCc1ccccc1 | 26* | 20 | -25 | -19 | 1 | 36 | -3 | 10
Cc1ccc(CS(=O)(=O)c2ncc(Cl)c(C(=O)Nc3ccc(OC(F)F)cc3)n2)cc1 | 43* | 51* | 28 | 59* | -1 | 25 | 84* | 96*
C/C(CC(=O)Nc1cccc2c1CCCC2)=N\NC(=O)c1ccccc1N | 25* | -10 | 21 | -24 | 24 | 5 | 15 | 6
CCOC(=O)c1ccc(N2CCCCC2)c(NS(=O)(=O)c2ccc(C)cc2)c1 | 25* | -31 | -29 | -5 | 0 | 5 | 15 | 62*
SMILES | GPR7 antagonist | OX1R antag-1 | TAAR1 antag | CHO parental Ca | TAAR1 ag | OX1R antag-2 | GPR7 antag cf | MCHR1 antagonist
COc1ccc(CCN(C)C(=S)NC(=O)c2ccc(F)cc2Cl)cc1OC | 3 | -19 | -3 | -19 | 1 | 6 | . | .
CN1CCCCC(NC(=O)c2cccc([N+](=O)[O-])c2)C1=O (configuration not stated) | . | . | -14 | . | 1 | . | . | .
O=C(Nc1ccc(Br)cc1)Nc1ccccc1F | 28* | -6 | 12 | 5 | 16 | 26 | 59* | 65*
c1ccc(Cc2nnc(-c3ccccc3)o2)cc1 | 69* | 0 | 23 | -7 | 8 | 1 | 71* | 60*
COc1ccc(CCNC(=O)CSc2nnc(-c3ccccc3)o2)cc1OC | . | -20 | -10 | -4 | 2 | 12 | . | .
O=Cc1cnc(N2CCN(c3ccccc3)CC2)s1 | -8 | -8 | 15 | -12 | 7 | 6 | . | .
COc1ccccc1CCn1cnc(-c2cccc(Br)c2)c1C(C)C | . | . | 17 | . | 27 | . | . | .
CCc1ccc(C(O)c2ncc(-c3ccc(Cl)cc3)[nH]2)cc1 (configuration not stated) | . | . | -17 | . | 4 | . | . | .
COc1ccccc1N(CCC#N)C(=O)CSc1ccc2c(c1)OCCO2 | 36* | -9 | 4 | -6 | 9 | 6 | 2 | 8
O=C(Nc1ccccc1)Nc1nc(-c2ccc(Cl)cc2)cs1 | -5 | 8 | 13 | 12 | 3 | 29 | . | .
COC(=O)c1ccc(OCC(=O)NCCC2=CCCCC2)c(OC)c1 | . | -12 | -5 | -18 | 17 | 16 | . | .
CCOc1ccc(N(C)S(=O)(=O)c2cc(-c3cc(C)no3)ccc2OC)cc1 | -6 | -19 | 15 | -12 | 1 | 12 | . | .
CCOC(=O)c1c(NC(=O)CSc2ncccn2)sc2c1CCN(Cc1ccccc1)C2 | 27* | . | 16 | . | 5 | . | 22 | 51*
CCCCCCCCCCCCNC[C@@H]1CSCCS(=O)(=O)N1 | . | . | -14 | . | 9 | . | . | .
